# Source: PubChem
# Most compounds without a hit are left out; they make up all but 0.9% or so of the library.
# DAGLB inh: DAGLB lipase inhibitors, primary screen, biochemical, fluorescence, HTS; inhibition, % at 5.17 µM; HEK293T DAGLB membrane lysate, EnzChek fluorogenic substrate; Diacylglycerol lipase-beta (Homo sapiens), Q8NCG7; hit rate 0.059% among 340,000; in the data active = inhibition above about 34%;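 note: 0% = enzyme with vehicle and 100% = wells lacking enzyme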
# Tn6 DDE FP: inhibitors of Tn6 peptide binding to fibrin DD(E), primary screen, biochemical, fluorescence polarization, human fibrin, Tn6 probe; AID 720509, 2013; hit rate 0.21% among 370,000; inhibition, % at 8.3 µM; Fibrin DD(E) TRITC-Tn6 fluorescence polarization displacement;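 active = inhibition above a per-campaign cutoff: mean of compounds within control limits plus 3 SD, cut at about 15% in these data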;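 note: 0% = median of all compound wells on the plate and 100% = blocking peptide control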
# Target sequence (P02675 whole entry, looked up): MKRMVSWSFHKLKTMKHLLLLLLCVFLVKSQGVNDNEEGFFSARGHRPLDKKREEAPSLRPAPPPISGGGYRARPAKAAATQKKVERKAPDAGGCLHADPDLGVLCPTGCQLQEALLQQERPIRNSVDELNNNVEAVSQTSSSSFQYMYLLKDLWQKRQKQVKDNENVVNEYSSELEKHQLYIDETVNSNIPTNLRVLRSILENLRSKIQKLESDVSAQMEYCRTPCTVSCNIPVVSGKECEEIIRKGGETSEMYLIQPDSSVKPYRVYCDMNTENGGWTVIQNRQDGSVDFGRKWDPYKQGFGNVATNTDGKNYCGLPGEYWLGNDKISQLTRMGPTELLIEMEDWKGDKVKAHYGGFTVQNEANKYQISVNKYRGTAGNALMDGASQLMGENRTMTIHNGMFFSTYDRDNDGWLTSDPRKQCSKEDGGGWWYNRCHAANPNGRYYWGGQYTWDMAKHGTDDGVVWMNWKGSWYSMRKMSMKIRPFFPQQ
# Tn7 DDE FP: inhibitors of Tn7 peptide binding to fibrin DD(E), primary screen, biochemical, fluorescence polarization, human fibrin, Tn7 probe | Fibrinogen beta chain (Homo sapiens), P02675 | inhibition, % at 8.3 µM | AID 720508, 2013 | FP displacement of FITC-Tn7 peptide from fibrin DD(E); 0% = median of compound wells per plate | hit rate 0.13% among 370,000;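 active = inhibition above the mean of compounds falling within the control limits plus 3 SD of them, cut at about 14% in these data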;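 note: 0% = plate median of compound wells and 100% = 10 µM Aha-Tn7 peptide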
#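 Test system – human fibrin DD(E) · Times – 10 min preincubation, 3 h with tracer, room temperature · Detection – fluorescence polarization of the labelled Tn7 tracer · Measure – percent inhibition normalized to high-control wells · Benchmarks – high control wells with 10 µM unlabelled Aha-Tn7 peptide (full inhibition) · Repeats – singlicate testing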
# SKN-1 inh: suppressors of acrylamide-induced Pgst-4::GFP reporter in worms, primary screen, SKN-1 inhibitor project, whole organism, uHTS, GFP/RFP fluorescence ratio, strain VP596 | hit rate 0.49% among 360,000 | C. elegans VP596 Pgst-4::GFP/RFP ratio, 24 h | AID 624304, 2012 | inhibition, % at 21.8 µM;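 active = interference check ratio from 0.5 to 1.5 plus GFP to RFP signal ratio inhibition reaching or exceeding a fixed threshold, cut at about 30% in these data, passing the limit was not always enough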
# PolyA inh: polyadenylation inhibitors in yeast reporter cells, primary screen, luminescence, S. cerevisiae; S. cerevisiae SKY197-pL101 polyadenylation reporter, beta-gal luminescence; efflux-impaired pdr1/pdr3 knockout yeast; score 100 = 6 SD above DMSO; activity score, % at 12 µM; hit rate 0.02% among 300,000; AID 1875, 2009;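 active = lowest replicate activity score at least 50, where 100 means six control SD above control mean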;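 note: yeast exposed to compound for 9 h at 30 °C; higher score means more reporter readthrough which indicates perturbed polyadenylation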
# MT1-MMP act inh: blockers of MT1-MMP proenzyme processing, primary screen, HT1080 RFP-PRO-GFP cells, GFP/RFP fluorescence. Matrix metalloproteinase-14 (Homo sapiens), P50281. GFP/RFP ratio fluorescence, overnight; percent of plate control window, DMSO zero. GFP/RFP ratio change, % at 20 µM. hit rate 0.061% among 360,000. AID 651647, 2012;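 active = GFP/RFP ratio change of at least 30% with cell ATP level not reduced by more than half and red fluorescence within 50% of control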
#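 Assay system: HT1080 cells carrying an RFP-PRO-GFP reporter | Dosing: Single dose of 20 µM compound, 1% DMSO final | Incubation: Cells overnight before dosing, compound overnight, 37 °C, 5% CO2 | Evaluation: GFP/RFP fluorescence ratio | Control set: DMSO and RFP-L50D-GFP cell wells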
# DDE Tn7 confirm: inhibitors of Tn7 peptide binding to fibrin DD(E), confirmation, biochemical, fluorescence polarization, human fibrin, Tn7 probe; shares compounds with Tn7 DDE FP; FP displacement of TRITC-Tn7 peptide from DD(E); 0% set at plate's compound-well median; inhibition, % at 8.3 µM; hit rate 5% among 460; AID 720628, 2013;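 active = inhibition above the campaign cutoff, the mean of compounds within control limits plus 3 SD, cut at about 14% in these data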;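 note: 100% = median FP of high control wells holding Aha-Tn7 inhibitor peptide; displacers lower polarization since freed probe rises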
# Tn7 DDE ctr: counter-screen for inhibitors of Tn7 peptide binding to fibrin DD(E). inhibition, % at 8.3 µM. TRITC-Tn7 probe displacement, fluorescence polarization. hit rate 3% among 460. AID 720633. shares compounds with Tn7 DDE FP;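 active = inhibition above the cutoff, the mean of compounds lying between the control bounds plus 3 SD of those compounds, cut at about 17% in these data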;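 note: 0% = median of compound sample wells and 100% = excess unlabeled Aha-Tn7 peptide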
# * marks the source's active call; other numbers are inactive results; . = no result given.
SMILES,DAGLB inh,Tn6 DDE FP,Tn7 DDE FP,SKN-1 inh,PolyA inh,MT1-MMP act inh,DDE Tn7 confirm,Tn7 DDE ctr
C/C(=N\NC(=O)Cn1cnc2ccccc21)c1cccs1,0,0,17*,-2,3,3,2,-4
Nn1c(SCc2cccc3ccccc23)nnc1-c1cc(-c2ccc(Cl)cc2)n[nH]1,.,5,-1,.,.,.,.,.
Nc1[nH]c2cc(Cl)ccc2c1C(=O)NCCc1ccc(Cl)cc1,.,-1,4,.,.,.,.,.
CC(COc1cccc([N+](=O)[O-])c1)CN1CCC(C(O)(c2ccccc2)c2ccccc2)CC1 (centres undefined),.,5,-6,.,.,.,.,.
CC(=O)N1CCc2c1cccc2S(=O)(=O)NC(CC(C)C)C(=O)Nc1ccc(F)cc1Cl (centres undefined),.,3,10,.,.,.,.,.
CCCNC(=O)C[C@H]1CC[C@H]2[C@@H](COc3ccc(NC(=O)Nc4ccc(C#N)cc4)cc3C(=O)N2C)O1,.,-9,-8,.,.,.,.,.
COc1ccc(Oc2c(Cl)cnn(CC(=O)C(c3ccccc3)c3ccccc3)c2=O)cc1,.,1,-9,.,.,.,.,.
Oc1ccccc1N=N/C(=N/Nc1ccccc1O)c1ccccc1,1,8,-1,8,19,3,.,.
CN(C(=O)c1cccc(NC(=O)Cc2cccc(NC(=O)C3CCN(C(=O)C4CCCCC4)CC3)c2)c1)C1CC1,-2,-4,15*,6,.,5,4,-5
COc1ccc(CN2CCN(Cc3ccco3)CC2)c(OC)c1,-2,8,14*,10,2,5,2,0
OC(CC1CC12c1ccccc1-c1ncccc12)(c1ccccc1)c1ccccc1 (centres undefined),-3,-3,2,6,-2,-36,.,.
C=CCC(=O)NC1CCCc2c1cnn2-c1cc(F)cc(F)c1 (centres undefined),0,5,15*,4,1,8,-6,-9
c1ccc(CSc2nnc(-c3cccnc3)o2)cc1,2,2,2,-2,-3,-6,.,.
O=S(=O)(CC1NCc2cc(F)ccc21)NC1CCCC1 (centres undefined),.,-3,0,.,.,.,.,.
COCCN(C(=O)c1ccc(-c2ccc([N+](=O)[O-])cc2)o1)c1c(N)n(CC(C)C)c(=O)[nH]c1=O,0,0,14*,6,.,3,5,2
COc1ccc2c(CC(=O)O)cc(=O)oc2c1,-2,4,15*,3,13,0,0,-3
CN1/C(=C\C=C(C#N)C#N)C(C)(C)c2ccccc21,-1,5,3,55,4,-88,.,.
CC(C)CCN1C(=O)c2cccc3c(N)ccc(c23)C1=O,-233,8,49*,-98,-28,-124,8,-1
COc1ccc(OC)c(/C=C/C(=O)OCC(=O)Nc2nnc(-c3ccccc3)o2)c1,1,1,14*,1,.,0,7,1
O=[N+]([O-])c1cccc(S(=O)(=O)N2CN(c3ccc(Br)cc3)c3nc4ccccc4nc32)c1,0,-6,17*,12,.,5,8,1
CC(C)c1nnc(N2C(=O)C(O)=C(C(=O)c3cccs3)C2c2ccccc2)s1 (centres undefined),-2,-6,30*,-2,-10,-113,3,0
O=C(COC(=O)c1ccc(Cl)cc1)NCC1CCCCC1,-2,-1,15*,-10,.,-1,-3,-5
O=C(CSc1nc2ccc(Nc3nc(N4CCOCC4)nc(N4CCOCC4)n3)cc2s1)Nc1ccccc1F,-1,9,16*,6,.,1,5,-10
FC(F)(F)c1cc(-c2ccco2)nc(-n2cnc3ccccc32)n1,-3,0,3,8,-16,-6,.,.
COc1ccccc1NC(=O)CSc1nnc(COc2ccccc2OC)n1C,1,0,14*,-1,15,-1,4,2
SMILES,DAGLB inh,Tn6 DDE FP,Tn7 DDE FP,SKN-1 inh,PolyA inh,MT1-MMP act inh,DDE Tn7 confirm,Tn7 DDE ctr
CCOc1ccc(NC(=O)CN2CCN(CC(=O)Nc3ccc4c(c3)OCCO4)CC2)cc1,0,-1,15*,-23,.,2,-1,-4
COc1ccc(NC(=O)C[C@H]2C(=O)N(c3ccc(Br)cc3)C[C@@H]2c2ccc(OC)cc2)cc1,-3,9,14*,10,.,-5,5,0
O=C(CCN1CCN(S(=O)(=O)c2ccc(Cl)cc2)CC1)Nc1ccccc1F,-2,5,6,-3,-18,-4,.,.
CCc1nc2ccc(C(=O)NCCc3ccccc3OC)cc2nc1CC,-7,6,14*,9,4,-1,4,6
O=C1CSc2ccc(C(=O)N3CCCC(C(=O)N4CCCCC4)C3)cc2N1 (centres undefined),.,4,-6,.,.,.,.,.
COC(=O)[C@]12C[C@H](CC(=O)NCc3cccc(C(F)(F)F)c3)C(=O)N(CCC3=CCCCC3)C1=C[C@H](C(C)C)O[C@@H]2C1CC1,.,-1,1,.,.,.,.,.
Cc1cccc(NC(=O)CCS(=O)(=O)c2ccccc2)n1,3,5,14*,2,7,4,6,-2
CCc1nonc1NC(=O)c1oc2ccc(F)cc2c1C,-2,-1,7,30,19,1,.,.
CC(=O)Nc1ccc(Nc2c3c4c(cccc4n(C)c2=O)C(=O)c2ccccc2-3)cc1,27,-2,19*,12,-5,-157,12,8
O=C(COc1ccc(Oc2ccccc2)cc1)NCc1cn2ccccc2n1,0,5,16*,-14,-10,2,-7,-10
CCOC(=O)C1(Cc2ccc(Cl)cc2)CCN(Cc2ccon2)CC1,-2,12,1,8,18,-11,.,.
COc1cccc(OC)c1C(=O)Nc1sc2c(c1C#N)CCC2,15,-2,14*,-2,-9,-2,-5,-9
